# Sampled rows, rich in hits. Any-hit rate of the full collection: about 2.5%.
# HIV Env fusion: blocks HIV Env-driven cell-cell fusion. HeLa-JRFL Env/CEM21 cell fusion, luciferase. AID 651610. inhibition, % at 12.3 µM. 1.1% of 360,000 active;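 active = mean replicate inhibition score of at least 50 and every replicate individually at or above 50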
# AF4-AF9 inh: MLL-AF4/AF9 protein interaction inhibition | AlphaScreen, biotin-AF4 peptide binding to FLAG-AF9 | inhibition, % at 10 µM | P42568 | 0.47% of 350,000 active;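 active = every replicate reaching a set inhibition limit, whatever the replicate mean, cut at about 25% in these data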
# Target sequence (P42568 whole entry, looked up): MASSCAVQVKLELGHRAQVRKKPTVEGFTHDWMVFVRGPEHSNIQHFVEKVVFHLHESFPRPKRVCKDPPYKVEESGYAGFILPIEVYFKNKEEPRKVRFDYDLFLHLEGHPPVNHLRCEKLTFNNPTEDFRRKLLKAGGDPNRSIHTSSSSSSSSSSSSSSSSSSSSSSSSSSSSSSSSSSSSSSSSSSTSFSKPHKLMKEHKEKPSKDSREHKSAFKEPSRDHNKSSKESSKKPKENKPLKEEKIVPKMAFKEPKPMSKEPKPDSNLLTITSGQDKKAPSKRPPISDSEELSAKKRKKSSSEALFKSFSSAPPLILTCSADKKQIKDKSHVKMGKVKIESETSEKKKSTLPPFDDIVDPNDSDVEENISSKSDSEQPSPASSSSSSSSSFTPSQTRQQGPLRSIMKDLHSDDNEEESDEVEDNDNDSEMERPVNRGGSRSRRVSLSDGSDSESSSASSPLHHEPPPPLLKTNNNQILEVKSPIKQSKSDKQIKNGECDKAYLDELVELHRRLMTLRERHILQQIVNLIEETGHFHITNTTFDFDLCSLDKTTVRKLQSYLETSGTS
# PAX8 reporter: lowers PAX8-driven luciferase in RMG-I cells | RMG-I TPO-luciferase reporter, SteadyGlo, 24 h | inhibition, % at 12.6 µM | 1.2% of 360,000 active;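 active = mean replicate inhibition at least 60% with every replicate also reaching 60%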;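 note: luciferase light reporting Pax8 driven TPO promoter activity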
# EWS-Fli inh: inhibitors of EWS/Fli oncoprotein transcriptional activity | 0.67% of 350,000 active | inhibition, % at 12.6 µM | A673 NR0B1-luciferase reporter, viability-normalised | AID 651661;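 active = mean inhibition of at least 50% after viability correction, with every replicate also passing that limit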;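 note: firefly luciferase signal divided by Alamar Blue viability fluorescence both relative to DMSO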
# FN deposit inh: fibronectin deposition inhibition; AID 743247; AH1F fibroblasts, Alexa488-fibronectin deposition fluorescence, overnight; inhibition, % at 12.6 µM; 0.086% of 350,000 active;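 active = mean inhibition across replicates of 30% or more, regardless of how many single replicates reach that level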
#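 Measured by – fluorescence 485/525 nm · System – AH1F fibroblast monolayer, labelled fibronectin deposition · Amount – 10000 cells per well · Buffer or medium – serum-reduced DMEM (2% serum) · Doses – single dose, pinned · Also added – fluorescent fibronectin at 24 nM final · Schedule – 1 h cell attachment, overnight exposure to compound and label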
# Glyco luc inh: N-linked glycosylation inhibition; 0.23% of 360,000 active; reporter increase, % at 12.5 µM; D54 ERlucT glycosylation luciferase reporter, 24 h; percent of 100 nM tunicamycin response; AID 588692;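 active = mean luciferase reporter signal, scaled so untreated is 0 and the glycosylation-blocking control 100, at or above a set limit in every replicate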;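 note: luciferase carries N-glycosylation sites so blocking glycosylation raises the light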
# Numbers stand for hits; . = inactive; ? = inconclusive; / = no result given.
SMILES,HIV Env fusion,AF4-AF9 inh,PAX8 reporter,EWS-Fli inh,FN deposit inh,Glyco luc inh
C/C=C/c1ccc([C@@H]2[C@@H](CO)N3C(=O)CN(C(=O)NC4CCCC4)C[C@@H]23)cc1,/,.,.,.,.,/
C[C@@H]1CCCCO[C@H](CN(C)S(=O)(=O)c2cn(C)cn2)[C@H](C)CN([C@@H](C)CO)C(=O)c2cc(NC(=O)CCC(F)(F)F)ccc2O1,.,.,.,.,/,/
COC(=O)C[C@H]1C[C@@H]2c3cc(NC(=O)Nc4ccccc4F)ccc3O[C@@H]2[C@H](CO)O1,/,.,/,.,.,/
C=C1C(=O)[C@]23C[C@H]1CCC2[C@@]1(C)C(C[C@@H]3O)[C@](C)(C(=O)OC)CC[C@@H]1OC(C)=O (stereo partly drawn),.,.,108,53,.,.
O=C1Nc2ccccc2N=C(c2ccc3c(c2)OCO3)C1N(C(=O)c1ccnc2ccccc12)c1ccccc1 (stereo not drawn),.,.,.,.,.,.
C[C@H](CO)N1C[C@H](C)[C@H](CN(C)Cc2ccc3c(c2)OCO3)OCCCC[C@H](C)Oc2ccc(NS(=O)(=O)c3ccc(Cl)cc3)cc2C1=O,.,.,76.1,.,.,/
O=C(C[C@H]1CC[C@@H](NC(=O)c2ccc3c(c2)OCO3)[C@H](CO)O1)NC1Cc2ccccc2C1,.,.,.,.,.,/
CCS(=O)(=O)N1Cc2ccccc2CC1C(=O)NC(C)C12CC3CC(CC(C3)C1)C2 (stereo not drawn),101.6,/,.,/,.,.
Cc1noc(C)c1NC(=O)Nc1ccc2c(c1)CC(=O)N([C@H](C)CO)C[C@@H](C)[C@H](CN(C)C(=O)Nc1ccccc1)O2,.,.,.,.,/,/
CC(C)NC(=O)N(C)C[C@H]1OCCCC[C@@H](C)Oc2ccc(NC(=O)Nc3ccc(C(F)(F)F)cc3)cc2C(=O)N([C@@H](C)CO)C[C@H]1C,.,.,89,.,.,/
O=c1oc(-c2ccccc2)cc2ccccc12,/,.,/,.,/,.
O=C(C[C@@H]1CC[C@H](NS(=O)(=O)c2ccccc2)[C@H](CO)O1)N1CCN(c2ccccc2)CC1,/,.,.,.,/,/
CCOC(=O)C1CCN(C(=O)c2ccc3c(c2)C(=O)N(c2ccccc2C)C3=O)CC1,85,.,.,.,.,.
Cc1cc(C)c(S(=O)(=O)/N=C2/C=C(Sc3ncn[nH]3)C(=O)c3ccccc32)cc1C,.,/,102,/,39,.
CCCn1c(CN2CCN(C(=O)OCC)CC2)nc2cc(NC(=O)CC)ccc21,.,.,.,59.2,.,?
c1ccc(COc2ccc(-c3cc4nc(NCCOc5ccccc5)ccn4n3)cc2)cc1,43,.,.,.,/,.
CCC(=O)N1CC2(CCN(Cc3ccccc3Cl)CC2)c2c([nH]c3cc(OC)ccc23)[C@H]1CO,/,.,/,.,.,/
Oc1ccc(Cl)c2cccnc12,.,.,.,.,.,.
CC1CCN(CCCNC(=O)c2ccc3c(Cl)c4c(nc3c2)CCCC4)CC1,57,.,.,.,.,.
O=C(C[C@H]1C=C[C@@H](NC(=O)Nc2ccc(C(F)(F)F)cc2)[C@@H](CO)O1)NCCN1CCCC1,.,.,.,.,.,/
C[C@@H]1CN([C@@H](C)CO)C(=O)c2cc(C#Cc3cccnc3)cnc2O[C@@H]1CN(C)C,.,.,/,.,.,/
CS(=O)(=O)c1ccc(CNC(=O)C2(C(F)(F)F)CC(CCCO)CCCO2)cc1 (stereo not drawn),.,.,.,59,.,/
C[C@@H]1CN([C@@H](C)CO)C(=O)c2cc(C#C[C@@H](C)O)cnc2O[C@@H]1CN(C)Cc1cccc(F)c1,.,.,/,.,.,/
CCOc1ccc(C(=O)NCC(=O)OCc2c(C)noc2C)cc1,/,.,72.9,.,.,.
COc1ccc(CN(C)C[C@@H]2Oc3c(NS(=O)(=O)c4ccc(Cl)cc4)cccc3C(=O)N([C@@H](C)CO)C[C@@H]2C)cc1,/,.,.,.,/,/
SMILES,HIV Env fusion,AF4-AF9 inh,PAX8 reporter,EWS-Fli inh,FN deposit inh,Glyco luc inh
CCOC(=O)C1CCN(c2c(N3CCN(c4ccccc4OC)CC3)c(=O)c2=O)CC1,.,.,.,.,.,.
CCOC(=O)[C@]12CCC=C1N(Cc1ccccc1)C(=O)[C@H](CC(=O)NCC13CC4CC(CC(C4)C1)C3)C2,64,.,.,.,/,/
Cc1cc(C(=O)Nc2cccc3c2O[C@@H](CN(C)C)[C@H](C)CN([C@H](C)CO)C3=O)n(C)n1,.,.,.,.,.,/
O=C(NCC1CCCO1)c1cc(-c2ccccc2)on1 (stereo not drawn),/,/,/,/,/,34
Cc1ccc(S(=O)(=O)Nc2ccc3c(c2)C(=O)N([C@@H](C)CO)C[C@@H](C)[C@@H](CN(C)C(=O)Nc2cccc4ccccc24)OCCCC[C@@H](C)O3)cc1,.,.,68,.,.,/
N#CC1c2ccccc2-c2ccccc2N1C(=O)c1ccccc1 (stereo not drawn),.,.,.,55,/,.
C#CCN(C[C@@H]1[C@@H](OC(=O)NCC2CCCCC2)[C@@H](OC(=O)NCC2CCCCC2)CN(C(=O)OC(C)C)N1C(=O)OC(C)C)S(=O)(=O)c1ccc(C)cc1,?,.,72.2,.,.,.
Cc1ccccc1C(=O)N[C@@H](CC(C)C)C(=O)N1CCC[C@H]1C(=O)NCc1ccccc1,.,/,.,.,.,/
CO[C@H]1CN(C)C(=O)c2cc(NC(=O)Nc3cc(Cl)cc(Cl)c3)ccc2OC[C@H](C)NC[C@@H]1C,/,/,/,.,.,/
COCC(=O)N1[C@H](CO)[C@@H](c2ccc(-c3cccc(OC)c3)cc2)C12CN(C(C)=O)C2,/,.,.,.,/,/
COc1ccc(-c2nn(C)c(=O)c3ccccc23)cc1NC(=O)COc1ccc(C)cc1,57,/,.,/,.,.
O=C(N/N=C\C=C\c1ccc([N+](=O)[O-])o1)c1cccs1,.,.,.,.,.,41
CCOC(=O)C1CCN(c2c(N3CCN(Cc4ccccc4)CC3)c(=O)c2=O)CC1,.,.,.,.,.,28.2
CCOc1ccc(C(=O)Nc2cc(C)on2)cc1,.,/,/,/,/,.
COc1cccc(CNC(=O)C[C@@H]2C=C[C@H](NS(=O)(=O)c3ccccc3OC)[C@H](CO)O2)c1,.,.,.,.,/,/
CC12CCC(=O)N1C(C(=O)Nc1cccc(S(=O)(=O)N3CCCCCC3)c1)CS2 (stereo not drawn),/,.,.,.,.,.
COC(=O)C[C@H]1C=C[C@H](NC(=O)c2ccccn2)[C@@H](CO)O1,72,.,.,.,.,/
CNC[C@@H]1Oc2ccc(NC(=O)NC(C)C)cc2CC(=O)N([C@@H](C)CO)C[C@@H]1C,/,.,92.3,.,/,/
O=C(NCc1cccnc1)c1c[nH]c2cc3c(cc2c1=O)OCCO3,75,/,/,/,.,.
CN(C)CCCN1c2ccccc2CCc2ccccc21,.,.,.,.,.,.
COc1ccc(S(=O)(=O)N(C)C[C@H]2Oc3c(NC(=O)C4CCCCC4)cccc3C(=O)N([C@@H](C)CO)C[C@@H]2C)cc1,/,.,.,.,/,/
COc1ccc(N2CCN(CC(=O)c3ccccc3)CC2)cc1,.,31,.,.,.,.

# Compound activity as filed in PubChem BioAssay.
